Reference: ChEMBL document CHEMBL1122210, “(2-Chloroethyl)nitrosourea congeners of amino acid amides” (J Med Chem, 1982)

Legend:
L1210 [1] = experiment: Tested for Maximal effective dose against mouse leukemia L1210 cells; format: functional
How it was run: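 Male BDF1 hybrid mice inoculated ip with 10⁶ L1210 lymphoid leukemia cells; compounds in distilled water given ip once daily for 3 days starting 24 h after implantation (day 1). Percent ILS = 100(T/C-1) versus untreated tumor-bearing controls, counting 60-day survivors. Maximal effective dose recorded.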

L1210 [2] = experiment: Tested for Mean survival days against mouse leukemia L1210 cells; format: functional
How it was run: (§1)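 Male BDF1 hybrid mice inoculated ip with 10⁶ L1210 lymphoid leukemia cells; compounds dissolved in distilled water, given ip once daily for 3 days starting 24 h after implantation (day 1). %ILS = 100(T/C−1) versus untreated tumor-bearing controls, counting 60-day survivors; 60-day survivors tallied per treated group.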

[3] = Tested in vitro for Half- life period of the compound; format: ADME
L1210 [4] = experiment: Tested for Number of 60 days survivors per 5 treated mice against mouse leukemia L1210 cells; format: functional; how it was run: as §1
L1210 [5] = experiment: Tested for ratio of maximal effective dose/the dose which gives 30% ILS against mouse leukemia L1210 cells; format: cell-based
How it was run: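 In the L1210 model (male BDF1 mice, 10⁶ cells ip, ip dosing in distilled water once daily on days 1–3), therapeutic index is the maximal effective dose divided by the dose giving 30% ILS. ILS = 100(T/C-1), 60-day survivors included.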

L1210 [6] = experiment: Tested for Percent increase in life span against mouse leukemia L1210 cells; format: functional; how it was run: as §1
[7] = Tested for the toxicity after iv administration in SLC-BDF1 male mice; format: organism-based; conditions: SLC-BDF1, mouse, in vivo
How it was run: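 SLC-BDF1 male mice, 5 weeks old, six per group, single intravenous injection; deaths observed for 21 days; LD50 with 95% fiducial limits by the Litchfield-Wilcoxon method.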

[8] = Tested for the toxicity after ip administration in SLC-BDF1 male mice; format: organism-based; conditions: SLC-BDF1, mouse, in vivo
How it was run: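 SLC-BDF1 male mice, 5 weeks old, six per group, single intraperitoneal injection; deaths observed for 21 days; LD50 with 95% fiducial limits by the Litchfield-Wilcoxon method.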

| SMILES | maximal effective dose (L1210 [1]) [mg/kg/day] | Mean survival days (L1210 [2]) | half-life [3] [min] | Survivors (L1210 [4]) | Therapeutic index (L1210 [5]) | ILS (L1210 [6]) [%] | LD50 [7] [mg/kg] | LD50 [8] [mg/kg] |
| --- | --- | --- | --- | --- | --- | --- | --- | --- |
| NC(=O)CC(NC(=O)N(CCCl)N=O)C(N)=O (centres undefined) | 8 | >42.8 | 32.1 | 2 | 15.7 | >494.4 | – | – |
| CC(NC(=O)N(CCCl)N=O)C(N)=O (centres undefined) | 8 | >60 | 37 | 5 | 14.3 | >710.8 | – | – |
| NC(=O)C(Cc1ccc(O)cc1)NC(=O)N(CCCl)N=O (centres undefined) | 16 | >35.4 | – | 2 | 10 | >342.5 | – | – |
| CN(CC(N)=O)C(=O)N(CCCl)N=O [SARCNU] | 225 | >60 | 330 | 5 | 15.5 | >710 | 427 | 392 |
| CSCCC(NC(=O)N(CCCl)N=O)C(N)=O (centres undefined) | 16 | 27.2 | 38.1 | 0 | 5.9 | 277.8 | – | – |
| NC(=O)C(Cc1ccccc1)NC(=O)N(CCCl)N=O (centres undefined) | 32 | >38.2 | 49.9 | 1 | 3.8 | >445.7 | – | – |
| CC(C)C(NC(=O)N(CCCl)N=O)C(N)=O (centres undefined) | 8 | >60 | 44.5 | 5 | 15.7 | >757.1 | – | – |
| NC(=O)C(CO)NC(=O)N(CCCl)N=O (centres undefined) | 8 | >60 | 19.8 | 5 | 40 | >757.1 | – | – |
| NC(=O)CCNC(=O)N(CCCl)N=O | 16 | >60 | 61 | 5 | 15.2 | >733.3 | – | – |
| CC(C)CC(NC(=O)N(CCCl)N=O)C(N)=O (centres undefined) | 24 | >60 | 48.3 | 5 | 11.4 | >757.1 | – | – |
| NC(=O)CNC(=O)N(CCCl)N=O | 16 | >60 | 44 | 5 | 36.4 | >679.2 | 22.4 | 21.2 |
| NC(=O)C1CCCN1C(=O)N(CCCl)N=O (centres undefined) | 64 | >25.2 | 295 | 1 | 5.6 | >250 | 195 | 220 |
| CC(O)C(NC(=O)N(CCCl)N=O)C(N)=O (centres undefined) | 8 | >60 | 23.3 | 5 | 40 | >757.1 | – | – |
| NC(=O)CCCNC(=O)N(CCCl)N=O | 16 | >60 | 72.5 | 5 | 7.3 | >733.3 | – | – |
